Bioassay records as filed in PubChem BioAssay.
Sampled rows, rich in hits. Any-hit rate of the full collection: about 0.89%.
NTR1 ag: agonists of human neurotensin receptor NTR1 | 0.17% of 330,000 active | AID 493036 | P30989 | NTR1-U2OS beta-arrestin-GFP spot imaging, agonist mode | activation, % at 20 µM;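 active means activation at or above 40% of the spot to cytoplasm intensity ratio, with at least 20 cells analyzed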;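 further: 0% = DMSO without peptide and 100% = 100 nM NTR1 peptide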
Target sequence (P30989 whole entry, looked up): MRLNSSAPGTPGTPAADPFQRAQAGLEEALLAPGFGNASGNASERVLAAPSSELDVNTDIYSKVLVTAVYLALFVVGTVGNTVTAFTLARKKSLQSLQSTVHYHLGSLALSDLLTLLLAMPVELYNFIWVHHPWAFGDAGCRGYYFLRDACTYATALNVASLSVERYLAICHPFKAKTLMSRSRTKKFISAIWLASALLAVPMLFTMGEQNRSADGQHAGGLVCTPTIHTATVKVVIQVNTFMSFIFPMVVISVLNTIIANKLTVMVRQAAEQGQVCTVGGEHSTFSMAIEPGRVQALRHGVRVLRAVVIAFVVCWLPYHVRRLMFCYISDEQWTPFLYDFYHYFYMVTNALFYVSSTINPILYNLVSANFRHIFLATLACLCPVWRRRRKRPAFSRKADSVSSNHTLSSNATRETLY
T cell modulator: T cell immune modulators affecting CD8 T cell-vesicle binding | 2C CD8+ T cell-vesicle binding, flow cytometry; stronger effect = lower value | 0.068% of 330,000 active | response (vesicle binding), % at 7 µM | AID 2052;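 active means response, share of CD8 T cells binding vesicles, and their 90th percentile fluorescence all below set limits, cut at about 80% in these data, passing the limit was not always enough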;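 further: values below 100% mean blocked vesicle binding to the CD8+ T cells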
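Assay system: 2C TCR transgenic mouse naive CD8+ T cells, MACS-purified | Read-out: CD8+ gate FL2 mean fluorescence as % of same-row positive control | Signal: High-throughput flow cytometry with anti-B7-1 and anti-CD8 staining | Timing: Binding step 1.5 h, 37 °C, antibody labelling 20 min, ice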
V-ATPase pH: regulators of yeast V-ATPase proton transport | S. cerevisiae, pHLuorin cytosolic pH fluorescence | 0.37% of 350,000 active | response, % at 10 µM; in the data active means response mostly above about 7.3%, no sharp cut-off; inactive means mostly below about 5.4%; further: actives read high
Arrestin-AP2 inh: inhibitors of human beta-arrestin and AP2 interaction | AID 504490 | FITC-arrestin peptide / GST-AP2 beads, flow cytometry; AP2 beta2 appendage carries R879A mutation | inhibition, % at 10 µM | 0.31% of 340,000 active;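 active means inhibition above a set limit, near 3 SD of compounds lacking own fluorescence, cut at about 54% in these data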;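 further: plate controls were DMSO wells for no effect and 5 µM unlabelled arrestin peptide for full effect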
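Material – AP2 appendage R879A on GSH beads · Buffer or medium – PBS with 0.05% Tween 20 and 0.1% BSA · Probe or stimulus – fluorescein-tagged arrestin peptide at 50 nM final · Incubation – compound with beads 12 min RT, then probe 1 h RT · Detection – high-throughput flow cytometry of beads, ex 488, em 535 nm · Evaluation – percent response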
Xi reactivation: X-chromosome reactivation activator; XiGFP mouse fibroblasts, % GFP-positive cells imaging, 3 d; cells co-treated with 5-aza-dC sensitizer; scaled so ellipticine positive control = 100%; activation, % at 7.58 µM; 0.055% of 360,000 active; AID 743238;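 active means mean normalized replicate activation at least 10% and every replicate at or above 10%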;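 further: 0% = median of on-plate neutral control wells and 100% = ellipticine 6 µM median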
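Material: XiGFP fibroblasts, SV40-immortalized; Buffer or medium: DMEM containing 5-aza-dC; Compound dosing: single point; Times: 3 days compound exposure.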
MIN6 prolif-1: inducers of beta-cell replication in MIN6 cells. proliferation, % at 10 µM. MIN6 cells proliferation, ATPlite luminescence, 48 h; cells starved in 0.2% serum; 100% = growth in 10% serum. 0.29% of 330,000 active;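 active means compounds whose signal lies at least 3.5 SD above the mean of all wells on their plate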;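 further: 0% = DMSO-treated cells in low-serum medium and 100% = 10% serum control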
MIN6 prolif-2: MIN6 beta-cell replication induction, confirmed | shares compounds with MIN6 prolif-1 | MIN6 beta-cell proliferation, ATPlite luminescence, 48 h; cells kept in 0.2% serum; scaled between 0.2% and 10% serum | proliferation increase, % at 50 µM | 920 tested, under 10 active | AID 463095;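 active means proliferation increase above 40% at any of the four tested concentrations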
Numbers without * were called inactive; . = no result given.

SMILES	NTR1 ag	T cell modulator	V-ATPase pH	Arrestin-AP2 inh	Xi reactivation	MIN6 prolif-1	MIN6 prolif-2
COCCCn1c(SCC(=O)c2ccccc2)nc2ccccc2c1=O	3	348	-2	0	0	4	.
Cc1ccc(-c2cn(-c3ccccc3)c(SCC(N)=O)n2)cc1C	2	237	-2	-1	0	7.6*	-6
CCOc1cc(/C=N/n2cnnc2)ccc1OCC(=O)Nc1ccccc1OC	0	718	-1	-3	.	8.0*	2
CCc1nc2sc(C#N)c(N)c2c2c1CCCC2	4	283	-3	0	.	6.3*	3
O=C(CN1C(=O)S/C(=C/c2cccs2)C1=O)N1CCCC1	3	345	-3	5	0	10*	3
CCC(=O)Nc1ccc2c(c1)C(=O)N(C)C[C@H](OC)[C@H](C)CN(C(=O)CN(C)C)[C@@H](C)CO2	.	.	.	.	2	.	.
COc1ccc(S(=O)(=O)Nc2cccc3c2O[C@H](CN(C)C(=O)NC2CCCCC2)[C@H](C)CN([C@@H](C)CO)C3=O)cc1	.	.	.	.	0	.	.
C[C@@H](O)C#Cc1ccc([C@@H]2[C@H](CO)N3CCCCN(CC4CCOCC4)C[C@@H]23)cc1	.	.	.	.	0	.	.
Cc1ccc2nc(/C(C#N)=C/c3ccc(-c4ccccc4C(=O)O)o3)[nH]c2c1	0	233	2	4	0	-3	.
CO[C@@H]1CN(C)C(=O)c2ccc(NC(=O)Nc3cccc(F)c3)cc2OC[C@@H](C)N(C(=O)Nc2c(C)noc2C)C[C@@H]1C	.	.	.	.	0	.	.
O=C1CCCN1c1ccc(Br)cc1	0	255	1	21	.	7.2*	-2
C[C@H](CO)N1C[C@H](C)[C@H](CN(C)S(C)(=O)=O)OCCCC[C@H](C)Oc2ccc(NC(=O)Nc3ccc(C(F)(F)F)cc3)cc2C1=O	.	.	.	.	-1	.	.
Cc1cc2c(ncn2C(C)C)c(NS(=O)(=O)c2ccc(F)cc2)c1C	1	187	1	0	0	8.9*	-4
CC1CCc2c(sc(NC(=O)CSc3ncn[nH]3)c2C#N)C1 (centres undefined)	2	594	3	-16	0	-2	.
CCOc1ncccc1C(=O)Nc1ccc(C)c(S(=O)(=O)N2CCCCCC2)c1	9	106	4	0	0	2	.
COc1ccc(OC)c2c1sc(=NC(=O)C1COc3ccccc3O1)n2C (centres undefined)	10	497	-3	-13	0	7.7*	-2
Nc1cc(=O)[nH]c(SCC(=O)c2ccc(F)cc2)n1	0	114	-2	5	0	8.3*	0
COc1cccc(CNC(=O)c2cccc(NC3=NC4CS(=O)(=O)CC4S3)c2)c1 (centres undefined)	-2	529	6	-7	0	0	.
Cc1nc(N)c(C#N)c(-c2ccc3c(c2)OCO3)c1C	0	196	0	37	0	5.3*	2
COc1ccc(Nc2nc(N(C)c3ccccc3)nc(N)c2[N+](=O)[O-])cc1	5	200	3	18	0	10*	4
CCOC(=O)c1cc2c(=O)n3cccc(C)c3nc2n(CC2CCCO2)c1=NC(C)=O (centres undefined)	0	173	0	-13	0	9.6*	1
CCOC(=O)c1ccc(NC(=O)c2nc[nH]c2C(=O)N[C@@H](CC(C)C)C(=O)OC(C)(C)C)cc1	17	684	-1	4	0	-7	.
CCOC(=O)c1ccccc1NC(=O)CN(c1ccccc1C)S(C)(=O)=O	-2	519	2	-3	.	8.4*	-3
CCOC(=O)c1c(NC(=O)C(C)N2CCN(S(=O)(=O)c3cccs3)CC2)sc2c1CCC(C)C2 (centres undefined)	2	595	1	-24	0	5.5*	-1
COc1cccc(/C=N/NC(=O)CNC(=O)COc2cccc(C)c2)c1O	38	637	-1	-8	0	-6	.
